In ChEMBL document CHEMBL1212700, “Small-molecule aggregates inhibit amyloid polymerization” (Nat Chem Biol, 2008):
pIC50: −log10 of the molar value. The source made the active and inactive calls. No cut-off for these calls is given here.

Assays:
[1] = target: T1, Eukaryotic peptide chain release factor GTP-binding subunit (Saccharomyces cerevisiae) (UniProt P05453); test: Inhibition of polyhistidine tagged yeast prion protein Sup35 expressed in Escherichia coli BL21 (DE3) assessed as inhibition of amyloid polymerization at 30 uM by thioflavin T fluorescence assay relative to untreated control
T1 sequence (whole entry): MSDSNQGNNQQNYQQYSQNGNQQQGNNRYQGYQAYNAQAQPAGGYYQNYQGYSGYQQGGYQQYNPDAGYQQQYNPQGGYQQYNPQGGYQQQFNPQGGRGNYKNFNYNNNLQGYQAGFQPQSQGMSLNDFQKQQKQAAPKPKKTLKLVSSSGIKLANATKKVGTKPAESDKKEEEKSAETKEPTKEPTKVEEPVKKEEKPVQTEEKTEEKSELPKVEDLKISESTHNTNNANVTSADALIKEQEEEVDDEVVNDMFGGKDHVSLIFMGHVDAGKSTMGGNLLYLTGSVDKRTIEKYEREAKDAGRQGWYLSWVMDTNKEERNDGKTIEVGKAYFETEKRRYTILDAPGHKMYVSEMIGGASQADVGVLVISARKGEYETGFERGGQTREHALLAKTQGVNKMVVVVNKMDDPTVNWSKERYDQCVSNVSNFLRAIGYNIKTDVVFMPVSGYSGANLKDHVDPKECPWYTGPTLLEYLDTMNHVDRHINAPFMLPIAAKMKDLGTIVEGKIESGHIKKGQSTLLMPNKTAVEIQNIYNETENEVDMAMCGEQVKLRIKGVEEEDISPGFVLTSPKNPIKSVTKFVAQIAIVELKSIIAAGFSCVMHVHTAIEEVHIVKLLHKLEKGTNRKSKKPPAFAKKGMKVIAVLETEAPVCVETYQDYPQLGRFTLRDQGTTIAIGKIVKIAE
In short: (§1)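 Sup35 fibrillization followed by thioflavin T fluorescence in seeded and unseeded polymerization reactions. For BSA lines, BSA added from a 20 mg ml−1 solution to a final 5 mg ml−1. Inhibition is relative to untreated reactions.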

[2] = target: T1, Eukaryotic peptide chain release factor GTP-binding subunit (Saccharomyces cerevisiae); test: Inhibition of polyhistidine tagged yeast prion protein Sup35 expressed in Escherichia coli BL21 (DE3) assessed as inhibition of amyloid polymerization at 30 uM in presence of 5 mg/ml BSA by thioflavin T fluorescence assay relative to untreated control; in short: as §1
[3] = organism: Mus musculus; test: Inhibition of mouse prion protein (89-230) assessed as inhibition of amyloid polymerization at 25 uM by thioflavin T fluorescence assay relative to untreated control
In short: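 Mouse prion protein (recMoPrP) fibrillization monitored by thioflavin T fluorescence; reactions contained 3 M urea.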

[4] = organism: Mus musculus; test: Inhibition of mouse prion protein (89-230) assessed as assessed as coating of prion protein with […] particles at 50 uM by transmission electron microscopy
In short: (§2)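 Preformed fibres (recMoPrP at 50 μM compound, Sup35 at 100 μM compound) were mixed with compound, then examined by transmission electron microscopy for colloidal particles coating the fibres.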

[5] = organism: Mus musculus; test: Inhibition of mouse prion protein (89-230) assessed as assessed as inhibition of fiber formation at 50 uM by transmission electron microscopy
In short: (§3)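 Transmission electron microscopy of recMoPrP (50 μM compound) or Sup35 (100 μM compound) polymerized in the presence of compound, scored for fibre formation.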

[6] = target: T1, Eukaryotic peptide chain release factor GTP-binding subunit (Saccharomyces cerevisiae); test: Inhibition of yeast prion protein Sup35 infection of PSI yeast spheroplast cells at 200 uM
In short: (§4)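 Yeast made infection-competent by enzymatic digestion of the cell wall, then exposed to Sup35 prion with compound; infectivity scored. EC50 derived from a 40–200 μM concentration series.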

[7] = target: T1, Eukaryotic peptide chain release factor GTP-binding subunit (Saccharomyces cerevisiae); conditions: at 50 µM
[8] = target: T1, Eukaryotic peptide chain release factor GTP-binding subunit (Saccharomyces cerevisiae); conditions: at 50 µM; remark: listed apart in the source
[9] = Inhibition of Beta-lactamase at 50 uM by nitrocefin hydrolysis assay
[10] = Inhibition of Beta-lactamase at 50 uM in presence of 0.01% Triton X-100 by nitrocefin hydrolysis assay
[11] = Inhibition of Beta-lactamase at 25 uM by nitrocefin hydrolysis assay
[12] = Inhibition of Beta-lactamase at 25 uM in presence of 0.01% Triton X-100 by nitrocefin hydrolysis assay
[13] = organism: Mus musculus; conditions: at 50 µM
[14] = Inhibition of Beta-lactamase at 35 uM by nitrocefin hydrolysis assay
[15] = Inhibition of Beta-lactamase at 35 uM in presence of 0.01% Triton X-100 by nitrocefin hydrolysis assay
[16] = Inhibition of Beta-lactamase at 30 uM by nitrocefin hydrolysis assay
[17] = Inhibition of Beta-lactamase at 30 uM in presence of 0.01% Triton X-100 by nitrocefin hydrolysis assay
[18] = target: T1, Eukaryotic peptide chain release factor GTP-binding subunit (Saccharomyces cerevisiae); test: Inhibition of polyhistidine tagged yeast prion protein Sup35 expressed in Escherichia coli BL21 (DE3) assessed as inhibition of amyloid polymerization at 10 uM by thioflavin T fluorescence assay relative to untreated control; in short: as §1
[19] = target: T1, Eukaryotic peptide chain release factor GTP-binding subunit (Saccharomyces cerevisiae); test: Inhibition of polyhistidine tagged yeast prion protein Sup35 expressed in Escherichia coli BL21 (DE3) assessed as inhibition of amyloid polymerization at 10 uM in presence of 5 mg/ml BSA by thioflavin T fluorescence assay relative to untreated control; in short: as §1
[20] = system: Saccharomyces cerevisiae; test: Toxicity in PSI yeast spheroplast cells infected with yeast prion protein Sup35; assay type: organism-based
[21] = Inhibition of dynamic light scattering at 25 uM by thioflavin T fluorescence assay relative to untreated control; assay type: physicochemical
In short: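 Sup35 fibrillization was tracked by dynamic light scattering, which served as a check against spectroscopic interference in the thioflavin T fluorescence read-out. Inhibition was scored against the reaction without compound.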

[22] = target: T1, Eukaryotic peptide chain release factor GTP-binding subunit (Saccharomyces cerevisiae); test: Inhibition of polyhistidine tagged yeast prion protein Sup35 expressed in Escherichia coli BL21 (DE3) assessed as inhibition of amyloid polymerization at 50 uM in presence of 0.5% seed fibres by thioflavin T fluorescence assay relative to untreated control
In short: (§5)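 Seeded Sup35 polymerization read by thioflavin T fluorescence, with seed at 0.5%, 1% or 5% and compound at fixed 50 μM. Preincubation line: 5-min preincubation before polymerization.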

[23] = target: T1, Eukaryotic peptide chain release factor GTP-binding subunit (Saccharomyces cerevisiae); test: Inhibition of polyhistidine tagged yeast prion protein Sup35 expressed in Escherichia coli BL21 (DE3) assessed as inhibition of amyloid polymerization at 50 uM in presence of 1% seed fibres by thioflavin T fluorescence assay relative to untreated control; in short: as §5
[24] = target: T1, Eukaryotic peptide chain release factor GTP-binding subunit (Saccharomyces cerevisiae); test: Inhibition of polyhistidine tagged yeast prion protein Sup35 expressed in Escherichia coli BL21 (DE3) assessed as inhibition of amyloid polymerization at 50 uM in presence of 5% seed fibres by thioflavin T fluorescence assay relative to untreated control; in short: as §5
[25] = target: T1, Eukaryotic peptide chain release factor GTP-binding subunit (Saccharomyces cerevisiae); test: Inhibition of polyhistidine tagged yeast prion protein Sup35 expressed in Escherichia coli BL21 (DE3) assessed as inhibition of amyloid polymerization at 100 uM by thioflavin T fluorescence assay relative to untreated control; in short: as §1
[26] = target: T1, Eukaryotic peptide chain release factor GTP-binding subunit (Saccharomyces cerevisiae); test: Inhibition of polyhistidine tagged yeast prion protein Sup35 expressed in Escherichia coli BL21 (DE3) assessed as inhibition of amyloid polymerization preincubation of seed fibers and compound for 5 mins at 100 uM by thioflavin T fluorescence assay relative to untreated control
[27] = target: T1, Eukaryotic peptide chain release factor GTP-binding subunit (Saccharomyces cerevisiae); test: Inhibition of yeast prion protein Sup35 infection of PSI yeast spheroplast cells at 100 uM; in short: as §4
[28] = target: T1, Eukaryotic peptide chain release factor GTP-binding subunit (Saccharomyces cerevisiae); test: Inhibition of polyhistidine tagged yeast prion protein Sup35 expressed in Escherichia coli BL21 (DE3) assessed as inhibition of amyloid polymerization at 5 uM by thioflavin T fluorescence assay relative to untreated control; in short: as §1
[29] = target: T1, Eukaryotic peptide chain release factor GTP-binding subunit (Saccharomyces cerevisiae); test: Inhibition of polyhistidine tagged yeast prion protein Sup35 expressed in Escherichia coli BL21 (DE3) assessed as inhibition of amyloid polymerization at 5 uM in presence of 5 mg/ml BSA by thioflavin T fluorescence assay relative to untreated control; in short: as §1
[30] = Inhibition of Beta-lactamase at 4 uM by nitrocefin hydrolysis assay
[31] = Inhibition of Beta-lactamase at 4 uM in presence of 0.01% Triton X-100 by nitrocefin hydrolysis assay
[32] = target: T2, Eukaryotic peptide chain release factor GTP-binding subunit (Saccharomyces cerevisiae, UniProt P05453); test: Inhibition of polyhistidine tagged yeast prion protein Sup35 expressed in Escherichia coli BL21 (DE3) assessed as inhibition of amyloid polymerization by thioflavin T fluorescence assay relative to untreated control; in short: as §1
T2 sequence (P05453 whole entry): T1 sequence (whole entry)

[33] = Inhibition of dynamic light scattering at 2 uM by thioflavin T fluorescence assay relative to untreated control; assay type: physicochemical
In short: (§6)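 Sup35 polymerization followed by dynamic light scattering rather than ThT fluorescence, as a control for spectroscopic interference; percent inhibition of the DLS signal.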

[34] = Inhibition of dynamic light scattering at 20 uM by thioflavin T fluorescence assay relative to untreated control; assay type: physicochemical; in short: as §6
[35] = target: T1, Eukaryotic peptide chain release factor GTP-binding subunit (Saccharomyces cerevisiae); test: Inhibition of polyhistidine tagged yeast prion protein Sup35 expressed in Escherichia coli BL21 (DE3) assessed as coating of prion protein with […] particles at 100 uM by transmission electron microscopy; in short: as §2
[36] = target: T1, Eukaryotic peptide chain release factor GTP-binding subunit (Saccharomyces cerevisiae); test: Inhibition of polyhistidine tagged yeast prion protein Sup35 expressed in Escherichia coli BL21 (DE3) assessed as inhibition of fiber formation at 100 uM by transmission electron microscopy; in short: as §3

CC(=O)c1c(O)c(C)c(O)c(Cc2c(O)c3c(c(C(=O)/C=C/c4ccccc4)c2O)OC(C)(C)C=C3)c1O
inhibition [1]: 99.4%
inhibition [2]: 40.5%
inhibition [3]: 71.1%
inhibition [4]: Active
inhibition [5]: Active
inhibition [6]: Active

CCN(CC)CC(=O)Nc1c(C)cccc1C
inhibition [3]: 0%
inhibition [6]: Active
inhibition [7]: 1.1%
inhibition [8]: 0%

O=C1NC(=O)c2cc(Nc3ccccc3)c(Nc3ccccc3)cc21
inhibition [3]: 73.6%
inhibition [6]: Active
inhibition [9]: 97%
inhibition [10]: 0.7%
inhibition [7]: 87.1%
inhibition [8]: 44.7%

Oc1c(I)cc(Cl)c2cccnc12
inhibition [11]: 51.6%
inhibition [12]: 6.4%
inhibition [7]: 54.7%
inhibition [8]: 0%
inhibition [13]: 0%

OC(Cn1cncn1)(Cn1cncn1)c1ccc(F)cc1F
inhibition [7]: 0%
inhibition [8]: 9%
inhibition [13]: 5.9%

Cc1cc(/N=N/c2ccc(-c3ccc(/N=N/c4cc(C)c(O)c(C(=O)O)c4)cc3)cc2)c(C(=O)O)cc1O
inhibition [14]: 50%
inhibition [15]: 0%

O=c1cc(-c2ccccc2)oc2cc(O)c(O)c(O)c12
inhibition [6]: Active
inhibition [16]: 51.8%
inhibition [17]: 0%
inhibition [7]: 95.4%
inhibition [8]: 17.6%
inhibition [13]: 34.3%

Oc1ccc(/N=N/c2ccc(Br)cc2)cc1
inhibition [18]: 36.4%
inhibition [19]: 2.1%
inhibition [3]: 100%
Activity [20]: Toxic

Clc1ccccc1C(c1ccccc1)(c1ccccc1)n1ccnc1 [CLOTRIMAZOLE]
inhibition (INH) [21]: 98%
inhibition [3]: 21.5%
inhibition [22]: 99%
inhibition [23]: 95%
inhibition [24]: 30%
Activity [20]: Toxic
inhibition [25]: 79%
inhibition [26]: 94%
inhibition [7]: 62.7%
inhibition [8]: 5.6%

COC(=O)C1=C(C)NC(C)=C(C(=O)OCCN(C)Cc2ccccc2)C1c1cccc([N+](=O)[O-])c1 (stereo not given)
inhibition [6]: Active
inhibition [27]: 50%
inhibition [25]: 55%
inhibition [26]: 88%
inhibition [7]: 61.5%
inhibition [8]: 0%
inhibition [13]: 22.7%

Nc1c(/N=N/c2ccc(-c3ccc(/N=N/c4cc(S(=O)(=O)O)c5ccccc5c4N)cc3)cc2)cc(S(=O)(=O)O)c2ccccc12
inhibition [28]: 100%
inhibition [29]: 100%
inhibition [30]: 92%
inhibition [31]: 20%
inhibition [13]: 100%

O=C1C(I)=CC(=C(c2ccccc2C(=O)O)C2C=C(I)C(=O)C(I)=C2)C=C1I [TERAIODOPHENOLPHATHALIN]
inhibition [1]: 99.3%
pIC50 [32]: 5.60
inhibition [2]: 6.8%
inhibition (INH) [33]: 30%
inhibition (INH) [34]: 99%
inhibition [35]: Active
inhibition [36]: Active
inhibition [6]: Active
inhibition [13]: 0%

Clc1ccc(CSC(Cn2ccnc2)c2ccc(Cl)cc2Cl)cc1 (stereo not given)
inhibition [7]: 75.5%
inhibition [8]: 10.1%
inhibition [13]: 100%
